Assay outcomes (PubChem)
The list is not random: actives were taken first. Their share in the collection is about 2.6%.
ABHD4 inh: ABHD4 (mouse) inhibition, primary FP screen | purified mABHD4, FP-Rh probe fluorescence polarization | inhibition, % at 8.92 µM | actives 0.54% (n = 370,000);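 active = inhibition exceeding the mean over every tested compound plus 3 SD, cut at about 30% in these data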;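 also: 0% = plate median of compound wells and 100% = S159A mutant with DMSO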
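Assay system: mABHD4 protein; medium: HEPES pH 7.0, NaCl, Pluronic buffer; dosing: 8.92 µM, single dose; schedule: 45 min + 60 min at 25 °C; signal: FP readout, ex 525 nm / em 598 nm; read-out: normalized percent inhibition of probe labeling; repeats: single replicate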
HTRA1 inhibitor: HTRA1 (human) protease inhibition | Q92743 | recombinant HTRA1, FP-rhodamine activity-based probe, fluorescence polarization | inhibition, % at 5.96 µM | actives 0.5% (n = 340,000) | AID 504803; in the data active = inhibition above about 36%;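 also: 0% = enzyme with DMSO and 100% = wells lacking enzyme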
Target sequence (Q92743 whole entry, looked up): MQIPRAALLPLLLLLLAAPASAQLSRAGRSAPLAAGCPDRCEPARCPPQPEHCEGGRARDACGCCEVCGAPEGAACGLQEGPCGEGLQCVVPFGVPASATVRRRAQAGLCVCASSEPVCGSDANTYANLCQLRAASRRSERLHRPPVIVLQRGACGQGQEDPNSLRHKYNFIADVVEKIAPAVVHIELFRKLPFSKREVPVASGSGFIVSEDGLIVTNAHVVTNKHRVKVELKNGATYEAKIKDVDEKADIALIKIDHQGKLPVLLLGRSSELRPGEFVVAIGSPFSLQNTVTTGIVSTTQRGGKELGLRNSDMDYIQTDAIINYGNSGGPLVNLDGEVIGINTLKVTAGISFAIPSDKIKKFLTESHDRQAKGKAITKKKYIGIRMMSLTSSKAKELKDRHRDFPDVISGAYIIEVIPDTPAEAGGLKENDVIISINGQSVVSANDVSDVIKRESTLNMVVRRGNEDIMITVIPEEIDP
TCR CD3 inh: inhibitors of human TCR-CD3 interaction | TAMRA-labeled TCR probe fluorescence, biochemical | inhibition, % at 9.4 µM | actives 0.37% (n = 360,000) | AID 651800;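 also: recombinant mutant TCR 2C K166C tagged with TAMRA read by polarization; 0% = receptor in buffer alone and 100% = receptor with positive control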
SIAE primary: human SIAE inhibition, primary screen; Q9HAT2; SIAE FP-Rh probe binding, fluorescence polarization; inhibition, % at 9.66 µM; actives 0.69% (n = 370,000); AID 1053197;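 active = inhibition above a cutoff: mean of compounds within the control limits plus 3 SD of those, cut at about 17% in these data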;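 also: 0% = plate median of compound wells and 100% = probe without SIAE protein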
PRMT1 FP inh: PRMT1 (human) inhibition, primary screen; Q99873; recombinant PRMT1, activity-based probe fluorescence polarization; inhibition, % at 2.79 µM; actives 1.3% (n = 370,000); AID 652257;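 active = inhibition above about 21% made by adding two undisclosed values, limit read from the data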
HTRA1 conf: HTRA1 (human) inhibition, confirmation. shares compounds with HTRA1 inhibitor. recombinant HTRA1, FP-rhodamine activity-based probe, fluorescence polarization. inhibition, % at 5.96 µM. actives 66% (n = 1,600). AID 540248;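 active = mean inhibition over three repeats above a set limit taken from the earlier primary screen, cut at about 37% in these data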;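 also: 0% = HTRA1 with DMSO and 100% = wells lacking HTRA1; inhibitors block probe binding so polarization drops and inhibition rises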
BSA TAMRA ctr: counter-screen for TCR-CD3 interaction inhibitors: BSA probe; shares compounds with TCR CD3 inh; TAMRA-labeled BSA probe fluorescence counterscreen; inhibition, % at 9.4 µM; actives 10% (n = 1,200); AID 652035; in the data active = inhibition above about 23%;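 also: 0% = buffer low control and 100% = reference high control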
TCR-CD3 inh conf: confirmation of human TCR-CD3 interaction inhibitors; TAMRA-labeled TCR probe fluorescence binding assay; shares compounds with TCR CD3 inh; actives 48% (n = 1,200); AID 652036; inhibition, % at 9.4 µM
PRMT1 inh conf: PRMT1 (human) inhibition, FP confirmation; recombinant His-PRMT1, activity-based probe fluorescence polarization; actives 42% (n = 3,300); inhibition, % at 2.79 µM; AID 687036; shares compounds with PRMT1 FP inh;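 active = mean inhibition across replicates above the hit cutoff derived for the earlier primary screen, cut at about 22% in these data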
mABHD4 conf: ABHD4 (mouse) inhibition, FP confirmation. shares compounds with ABHD4 inh. purified mABHD4, FP-Rh probe fluorescence polarization. inhibition, % at 8.92 µM. actives 55% (n = 1,800). AID 720658;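 active = mean inhibition across replicates above the hit cutoff set in the primary screen, cut at about 30% in these data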;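 also: 0% = wild-type ABHD4 with DMSO and 100% = catalytically dead S159A mutant with DMSO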
* = called active by the depositor; x = no result shown; + = active, no number. Rule as the data show it, unless noted: active = inhibition above about 19%; inactive = the rest.

SMILES	ABHD4 inh	HTRA1 inhibitor	TCR CD3 inh	SIAE primary	PRMT1 FP inh	HTRA1 conf	mABHD4 conf	others
CCNC(=O)N(C)[C@H]1C[C@H]2c3[nH]c4c(-c5ccccc5)cccc4c3CCN2C(=O)[C@H]1[C@H](C)O	-7	x	9	-11	-4	x	x
O=S1(=O)c2ccc(N3CCCC3)cc2Oc2ccccc2CN1Cc1cn(Cc2ccccc2C(F)(F)F)nn1	1	x	x	2	2	x	x
Clc1cccc(Cl)c1C1Nc2cccc3cccc(c23)N1	72*	70*	6	16	31*	26	48*
CC(=O)Oc1cc(C(=O)OCC(=O)N2CCc3ccccc3C2)cc(OC(C)=O)c1OC(C)=O	26	59*	45*	12	7	83*	x	BSA TAMRA ctr=-18;TCR-CD3 inh conf=15
Nc1ccc(N=Nc2ccccc2)c2cccnc12	30*	43*	8	5	0	44*	55*
O=C1NC(=Nc2ccccc2Cl)S/C1=C\c1cccc([N+](=O)[O-])c1O	53*	55*	-8	2	20	58*	60*
CC1=C2NC(N)=[N+](CC3CC3)C(Cc3ccccc3)[C@@H]2n2c(=O)n(-c3ccccc3)c(=O)n2C1 (stereo not given in full)	3	x	x	3	-1	x	x
COc1cccc2c1C(=O)c1c(O)c3c(c(O)c1C2=O)C[C@](O)(C(C)=O)C[C@H]3O[C@@H]1C[C@@H](N)[C@@H](O)[C@@H](C)O1	68*	68*	163*	57*	+	72*	61*	BSA TAMRA ctr=179*;TCR-CD3 inh conf=148*;PRMT1 inh conf=149*
CCOC(=O)CSc1nnc(-c2ccccc2)o1	2	-4	5	-10	0	x	x
C=C(C)Cn1c(SCC(=O)N/N=C(\C)c2ccc(Br)cc2)nnc1-c1ccc(Br)cc1	-10	x	x	-3	5	x	x
CCN=C(NCC)SC1CC(=O)N(c2ccc(OC)cc2)C1=O (stereo not given)	5	7	-2	-3	2	x	x
CNC(=O)[C@@H]1CC=C[C@@H]2CCN(c3ccccc3)C(=O)[C@@H]21	2	x	x	-4	0	x	x
CC1(C)CNc2cc(N)ccc2S1	38*	72*	0	6	12	13	40*
CCNc1nc(NC(C)C)nc(N(C#N)C(C)C(=O)N(C)C)n1 (stereo not given)	8	-1	-5	1	0	x	x
Cc1oc2c(O)c(O)ccc2c(=O)c1-c1ccc(Cl)cc1	41*	69*	13	-1	13	91*	25
O=[N+]([O-])c1ccc(N=Nc2c(Cl)cc(O)cc2Cl)cc1	77*	67*	0	26*	1	73*	85*
CN1[C@H](Cc2ccccc2)COc2cc(N3CCCC3)ccc2S1(=O)=O	-11	x	x	1	4	x	x
O=C1CC(=Nc2ccc([N+](=O)[O-])cc2)NN1c1c(Cl)cc(Cl)cc1Cl	65*	49*	-4	10	35*	35	x	PRMT1 inh conf=14
COC(=O)C[C@H]1CC[C@@H]2[C@@H](COc3ccc(NS(=O)(=O)c4ccccc4Cl)cc3C(=O)N2C)O1	2	x	x	10	0	x	x
CN=c1scc(-c2ccccc2F)n1/N=C/c1ccc(O)c(O)c1O	49*	72*	16	16	20	77*	60*
COc1cccc(C=Nc2ccc(N3CCOCC3)cc2)c1O	20	17	4	9	0	x	x
Cc1c(N=C2C=C(Br)C(=O)C(Br)=C2)c(=O)n(-c2ccccc2)n1C	69*	57*	46*	13	61*	24	x	BSA TAMRA ctr=-3;TCR-CD3 inh conf=3;PRMT1 inh conf=49*
O=C1c2ccccc2C(=O)c2c1ccc(O)c2O	74*	76*	16	19*	x	93*	88*
CCN(CC)c1ccc(N=Cc2ccc([N+](=O)[O-])o2)cc1	45*	64*	5	7	41*	41*	16
CN(C1=C(NC(=O)c2ccc(Cl)cc2)C(=O)c2ccccc2C1=O)c1ccccc1	56*	73*	-4	1	3	65*	71*
SMILES	ABHD4 inh	HTRA1 inhibitor	TCR CD3 inh	SIAE primary	PRMT1 FP inh	HTRA1 conf	mABHD4 conf	others
COc1ccc(Cn2cc(COC(=O)N3CCOCC3)nn2)cc1	2	x	x	-3	0	x	x
O=C(O)c1cc(N2N=C(C(F)(F)F)/C(=C/C=C/c3ccco3)C2=O)ccc1Cl	58*	41*	26*	5	70*	14	x	BSA TAMRA ctr=13;TCR-CD3 inh conf=34*;PRMT1 inh conf=54*
CNc1ccc(Br)cc(C(=O)/C=C/c2cccc(OC)c2)c1=O	37*	40*	10	8	27*	-1	43*
O=C1c2ccccc2C(=O)N1c1ccccc1	4	-4	-4	6	7	x	x
O=[n+]1c2c(n([O-])c3cc(F)ccc31)CCCC2	4	11	6	4	9	x	x
COc1ccc(C(=O)OCC(=O)c2c[nH]c3ccccc23)cc1OC	0	-12	-2	1	1	x	x
O=C(c1ccccc1)c1ccc(O)c(O)c1O	39*	68*	16	10	14	79*	19
CCOc1ccccc1N1CCN(C2=C(NS(=O)(=O)c3cccs3)C(=O)c3ccccc3C2=O)CC1	48*	63*	1	12	-1	68*	62*
Nc1cc2cccnc2cc1Cl	53*	46*	19*	-3	13	-1	36*	BSA TAMRA ctr=-4;TCR-CD3 inh conf=4
O=C1NC(=O)/C(=C/c2ccc(N3CCOCC3)o2)N1	3	9	-7	3	6	x	x
O=C(CCl)NC1CCCCN(Cc2ccc(OC(F)(F)F)cc2)C1=O (stereo not given)	2	x	x	5	1	x	x
Cc1cccc2c(N=Nc3ccc(S(=O)(=O)Nc4cccc(Cl)c4)cc3[N+](=O)[O-])c(O)[nH]c12	43*	37*	3	3	1	28	-43
O=C(N/N=C/C1CC=CCC1)c1ccc(O)cc1O (stereo not given)	8	10	6	13	0	x	x
O=C(O)c1ccccc1NS(=O)(=O)c1ccc(N/N=C/c2ccc(O)c(O)c2)c([N+](=O)[O-])c1	81*	66*	19*	-1	33*	143*	100*	BSA TAMRA ctr=6;TCR-CD3 inh conf=43*;PRMT1 inh conf=40*
FC(F)(F)c1ccc2c(c1)C1C=CCC1C(c1ccncc1)N2 (stereo not given)	39*	52*	-19	10	8	59*	13
CC(C)(C)c1ccc(O)c(N=Cc2cc3c(cc2[N+](=O)[O-])OCO3)c1	49*	39*	17	10	7	9	40*
COc1ccc(S[C@]2(C(=O)N3CCOCC3)CC(=O)N(c3ccc(OC)cc3)[C@@H]2c2ccc(OC)cc2)cc1	-7	x	x	2	-1	x	x
